Laboratory results taken from ChEMBL document CHEMBL3108738, “The chemical and biological potential of C ring modified triterpenoids” (Eur J Med Chem, 2014).
pIC50: −log10 of the molar value. Active and inactive are the calls of the source. The calls are words filed in the database; no cut-off is given here.

Key:
[1] = Cytotoxicity against human 518A2 cells after 96 hrs by SRB assay; format: functional, cell-based; conditions: 518A2, 96 h
A2780 [2] = experiment: Cell cycle arrest in human A2780 cells assessed as accumulation at G1 phase at 30 uM by propidium iodide staining-based FACS analysis (reference value: 51.839 %); format: functional
A549 = experiment: Cytotoxicity against human A549 cells after 96 hrs by SRB assay; format: functional, cell-based; conditions: A549, 96 h
A2780 [3] = experiment: Cell cycle arrest in human A2780 cells assessed as accumulation at S phase at 30 uM by propidium iodide staining-based FACS analysis (reference value: 32.439 %); format: functional
HT-29 = experiment: Cytotoxicity against human HT-29 cells after 96 hrs by SRB assay; format: functional, cell-based; conditions: HT-29, 96 h
A2780 [4] = experiment: Cytotoxicity against human A2780 cells after 96 hrs by SRB assay; format: functional, cell-based; conditions: A2780, 96 h
A2780 [5] = experiment: Cell cycle arrest in human A2780 cells assessed as accumulation at G2 phase at 30 uM by propidium iodide staining-based FACS analysis (reference value: 15.721 %); format: functional
A2780 [6] = experiment: Induction of apoptosis in human A2780 cells assessed as vital cells at 30 uM after 24 hrs by annexin V/propidium iodide staining-based FACS analysis (reference value: 82.15%); format: functional
A2780 [7] = experiment: Induction of apoptosis in human A2780 cells assessed as necrotic cells at 30 uM after 24 hrs by annexin V/propidium iodide staining-based FACS analysis (reference value: 1.78%); format: functional
A2780 [8] = experiment: Induction of apoptosis in human A2780 cells assessed as necrotic cells at 30 uM after 24 hrs by annexin V/propidium iodide staining-based FACS analysis (reference value: 6.37%); format: functional
8505C = experiment: cells; format: functional, cell-based; conditions: Homo sapiens, 96 h
MCF7 = experiment: Cytotoxicity against human MCF7 cells after 96 hrs by SRB assay; format: functional, cell-based; conditions: MCF7, 96 h
A2780 [9] = experiment: Induction of apoptosis in human A2780 cells assessed as secondary necrotic cells at 30 uM after 24 hrs by annexin V/propidium iodide staining-based FACS analysis (reference value: 9.71%); format: functional
A2780 [10] = experiment: Cell cycle arrest in human A2780 cells assessed as accumulation at G0/G1 phase at 30 uM by propidium iodide staining-based FACS analysis; format: functional
NIH3T3 = experiment: Cytotoxicity against mouse NIH/3T3 cells after 96 hrs by SRB assay; format: ADME, cell-based; conditions: NIH3T3, 96 h
A2780 [11] = experiment: Induction of apoptosis in human A2780 cells assessed as DNA ladder formation at 30 uM after 24 hrs by electrophoresis; format: functional, cell-based
How it was run: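 A2780 cells were exposed to 30 µM compound for 24 h. Floating (dead) cells were collected and washed with PBS, and DNA fragmentation was examined by gel laddering alongside an untreated control.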

A2780 [12] = experiment: Induction of apoptosis in human A2780 cells at 30 uM after 24 hrs by annexin V/propidium iodide staining-based FACS analysis; format: functional
A2780 [13] = experiment: Cell cycle arrest in human A2780 cells assessed as reduction of G2/M phase at 30 uM by propidium iodide staining-based FACS analysis; format: functional

SMILES | pIC50 [1] | Activity (A2780 [2]) [%] | pIC50 (A549) | Activity (A2780 [3]) [%] | pIC50 (HT-29) | pIC50 (A2780 [4]) | Activity (A2780 [5]) [%] | Activity (A2780 [6]) [%] | Activity (A2780 [7]) [%] | Activity (A2780 [8]) [%] | pIC50 (8505C) | pIC50 (MCF7) | Activity (A2780 [9]) [%] | Activity (A2780 [10]) [%] | pIC50 (NIH3T3) | Activity (A2780 [11]) | Activity (A2780 [12]) | Activity (A2780 [13])
CC(=O)O[C@H]1CC[C@]2(C)[C@H]3C(=O)C(O)=C4[C@@H]5CC(C)(C)CC[C@]5(C(=O)OCc5ccccc5)CC[C@@]4(C)[C@]3(C)CC[C@H]2C1(C)C | < 4.22 | 62.269 | < 4.22 | 22.262 | < 4.22 | 5.09 | 15.469 | 72.96 | 1.55 | 12.83 | 4.79 | < 4.22 | 12.64 | <20 | < 4.22 |  |  | 
COC(=O)[C@]12CCC(C)(C)C[C@H]1[C@H]1C(=O)C[C@@H]3[C@@]4(C)CC[C@H](OC(C)=O)C(C)(C)[C@@H]4CC[C@@]3(C)[C@]1(C)CC2 | 4.39 | 61.565 | < 4.52 | 24.431 | 4.33 | < 4.52 | 14.004 | 75.08 | 0.96 | 11 | 4.51 | < 4.52 | 12.96 | <20 | 4.55 |  |  | 
COC(=O)[C@]12CCC(C)(C)C[C@H]1C1=C(O)C(=O)[C@@H]3[C@@]4(C)CC[C@H](OC(C)=O)C(C)(C)[C@@H]4CC[C@@]3(C)[C@]1(C)CC2 | 5.11 | 49.973 | 5.09 | 42.682 | 4.87 | 5.40 | 7.345 | 57.12 | 2 | 24.67 | 5.08 | 5.03 | 16.21 |  | 4.90 | Active | Active | Active
